From ChEMBL document CHEMBL4765491, “Discovery of Potent and Selective Methylenephosphonic Acid CD73 Inhibitors” (J Med Chem, 2021)

Experiments:
5'-nucleotidase = 5'-nucleotidase (Homo sapiens, UniProt P21589); assay: Inhibition of human CD73 expressed in CHO cells incubated for 60 mins before addition of AMP and further incubated for 60 mins by colorimetric assay; type: cell-based
Summary of the method: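 Thawed stable CD73-CHO cells in HEPES pH 7.4 saline buffer with 0.1% glucose, 1500 cells/well. Preincubated 60 min at 37 °C with 16-point 1:3 compound dilutions (final 100–0 or 0.1–0 μM; 10 or 2% DMSO). 25 μM AMP then added, 60 min at 37 °C/5% CO2. Supernatant phosphate measured with PiColorLock Gold. Activity normalized to DMSO and no-cell wells. IC50 from a four-parameter fit.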

[1] = Clearance in Sprague-Dawley rat at 0.25 to 0.5 mg/kg, iv measured up to 24 hrs by LC-MS/MS analysis; type: ADME, organism-based; conditions: in vivo, dose 0.25-0.5 mg/kg
Summary of the method: (§1)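 Male SD rats (0.27–0.30 kg), acclimated. Single IV bolus via femoral vein at 0.25 or 0.5 mg/kg in 31.6% DMA/36.8% ethanol/31.6% PEG. Jugular blood at predose, 5, 15, 30 min, 1, 2, 4, 6, 8, 24 h, collected into K2-EDTA; plasma spun at 4 °C, stored −80 °C until analysis.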

[2] = Half life in Sprague-Dawley rat at 0.25 to 0.5 mg/kg, iv measured up to 24 hrs by LC-MS/MS analysis; type: ADME, organism-based; conditions: in vivo, dose 0.25-0.5 mg/kg; summary of the method: as §1

Sequence of 5'-nucleotidase (P21589 whole entry): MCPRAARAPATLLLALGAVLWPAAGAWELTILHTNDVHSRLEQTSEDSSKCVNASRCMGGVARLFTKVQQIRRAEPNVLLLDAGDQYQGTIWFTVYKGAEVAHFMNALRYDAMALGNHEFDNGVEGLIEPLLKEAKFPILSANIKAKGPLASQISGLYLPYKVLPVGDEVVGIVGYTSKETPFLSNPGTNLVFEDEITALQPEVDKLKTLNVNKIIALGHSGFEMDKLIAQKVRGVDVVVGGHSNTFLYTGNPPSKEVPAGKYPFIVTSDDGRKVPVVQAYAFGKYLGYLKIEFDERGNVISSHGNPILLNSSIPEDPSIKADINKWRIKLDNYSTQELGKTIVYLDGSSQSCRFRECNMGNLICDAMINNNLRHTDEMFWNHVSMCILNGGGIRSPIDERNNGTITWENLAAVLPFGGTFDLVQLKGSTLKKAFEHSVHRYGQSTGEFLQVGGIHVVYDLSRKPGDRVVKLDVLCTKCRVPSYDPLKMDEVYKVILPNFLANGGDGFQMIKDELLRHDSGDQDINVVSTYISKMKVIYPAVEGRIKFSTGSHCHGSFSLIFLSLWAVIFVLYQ

IC50 (5'-nucleotidase) | clearance [1] | half-life [2] | SMILES
110 nM |  |  | O=C(O)C(OC[C@H]1O[C@@H](n2cnc3c(NCc4ccccc4)nc(Cl)nc32)[C@H](O)[C@@H]1O)P(=O)(O)O (stereo partly specified)
124 nM |  |  | O=P(O)(O)COC[C@H]1O[C@@H](n2cnc3c(NCC4CCCC4)nc(Cl)nc32)[C@H](O)[C@@H]1O
46 nM |  |  | CN(Cc1ccccc1Cl)c1nc(Cl)nc2c1ncn2[C@@H]1O[C@H](COCP(=O)(O)O)[C@@H](O)[C@H]1O
 | 0.3 mL/min/kg | 4 h | C[C@H](Nc1cc(Cl)nc2c1cnn2[C@@H]1O[C@H](COCP(=O)(O)O)[C@@H](O)[C@H]1O)c1ccc(F)cc1
33 nM |  |  | O=P(O)(O)COC[C@H]1O[C@@H](n2cnc3c(NC4CCCC4)cc(Cl)nc32)[C@H](O)[C@@H]1O
4.5 nM |  |  | O=P(O)(O)COC[C@H]1O[C@@H](n2ncc3c(NC4CCCC4)cc(Cl)nc32)[C@H](O)[C@@H]1O
245 nM |  |  | O=P(O)(O)COC[C@H]1O[C@@H](n2cnc3c(NC4CCCC4)nc(-c4ccccc4)nc32)[C@H](O)[C@@H]1O
84 nM |  |  | O=P(O)(O)COC[C@H]1O[C@@H](n2cnc3c(N[C@@H]4CCOC4)nc(Cl)nc32)[C@H](O)[C@@H]1O
83 nM |  |  | O=P(O)(O)COC[C@H]1O[C@@H](n2cnc3c(NC4CCC4)nc(Cl)nc32)[C@H](O)[C@@H]1O
46 nM |  |  | O=P(O)(O)COC[C@H]1O[C@@H](n2cnc3c(NCc4ccccc4Cl)nc(Cl)nc32)[C@H](O)[C@@H]1O
3500 nM |  |  | Cc1ccccc1-c1nc(NC2CCCC2)c2ncn([C@@H]3O[C@H](COCP(=O)(O)O)[C@@H](O)[C@H]3O)c2n1
26 nM | 6.17 mL/min/kg | 0.97 h | O=P(O)(O)COC[C@H]1O[C@@H](n2cnc3c(NC4CCCC4)nc(Cl)nc32)[C@H](O)[C@@H]1O
382 nM |  |  | O=P(O)(O)COC[C@H]1O[C@@H](n2cnc3c(NCc4ccccn4)nc(Cl)nc32)[C@H](O)[C@@H]1O
173 nM |  |  | COc1ccccc1CCNc1nc(Cl)nc2c1ncn2[C@@H]1O[C@H](COCP(=O)(O)O)[C@@H](O)[C@H]1O
156 nM |  |  | C[C@@H](Nc1nc(Cl)nc2c1ncn2[C@@H]1O[C@H](COCP(=O)(O)O)[C@@H](O)[C@H]1O)c1ccccc1
 | 0.517 mL/min/kg | 2.4 h | C[C@H](Nc1nc(Cl)nc2c1cnn2[C@@H]1O[C@H](COCP(=O)(O)O)[C@@H](O)[C@H]1O)c1ccccc1
192 nM |  |  | CC(C)Nc1nc(Cl)nc2c1ncn2[C@@H]1O[C@H](COCP(=O)(O)O)[C@@H](O)[C@H]1O
3200 nM |  |  | Cn1cnnc1CNc1nc(Cl)nc2c1ncn2[C@@H]1O[C@H](COCP(=O)(O)O)[C@@H](O)[C@H]1O

Second part, the compound before the results:

SMILES | IC50 (5'-nucleotidase) | clearance [1] | half-life [2]
O=P(O)(O)COC[C@H]1O[C@@H](n2cnc3c(NCc4ccccc4)nc(Cl)nc32)[C@H](O)[C@@H]1O | 58 nM |  | 
C[C@H](Nc1nc(Cl)nc2c1cnn2[C@@H]1O[C@H](COCP(=O)(O)O)[C@@H](O)[C@H]1O)c1ccc(F)cc1 |  | 0.333 mL/min/kg | 4.5 h
O=P(O)(O)COC[C@H]1O[C@@H](n2cnc3c(N4CCCC4)nc(Cl)nc32)[C@H](O)[C@@H]1O | 45 nM |  | 
Cn1cc(CNc2nc(Cl)nc3c2ncn3[C@@H]2O[C@H](COCP(=O)(O)O)[C@@H](O)[C@H]2O)cn1 | 201 nM |  | 
O=P(O)(O)COC[C@H]1O[C@@H](n2cnc3c(NCCc4ccccc4)nc(Cl)nc32)[C@H](O)[C@@H]1O | 105 nM |  | 
O=P(O)(O)COC[C@H]1O[C@@H](n2cnc3c(NC4CCCC4)nc(COC4CCNC4)nc32)[C@H](O)[C@@H]1O (stereo partly specified) | > 10000 nM |  | 
O=P(O)(O)COC[C@H]1O[C@@H](n2cnc3c(NCCc4ccccc4F)nc(Cl)nc32)[C@H](O)[C@@H]1O | 121 nM |  | 
O=P(O)(O)CCCOC[C@H]1O[C@@H](n2cnc3c(NCc4ccccc4)nc(Cl)nc32)[C@H](O)[C@@H]1O | > 10000 nM |  | 
O=P(O)(O)COC[C@H]1O[C@@H](n2cnc3c(NC4CCCC4)nc(COc4ccccc4)nc32)[C@H](O)[C@@H]1O | 13 nM |  | 
O=P(O)(O)CCOC[C@H]1O[C@@H](n2cnc3c(NCc4ccccc4)nc(Cl)nc32)[C@H](O)[C@@H]1O | > 10000 nM |  | 
O=P(O)(O)OP(=O)(O)OC[C@H]1O[C@@H](n2cnc3c(NCc4ccccc4)nc(Cl)nc32)[C@H](O)[C@@H]1O | 0.4 nM |  | 
O=P(O)(O)COC[C@H]1O[C@@H](n2cnc3c(NC4CC4)nc(Cl)nc32)[C@H](O)[C@@H]1O | 588 nM |  | 
C[C@H](Nc1nc(Cl)nc2c1ncn2[C@@H]1O[C@H](COCP(=O)(O)O)[C@@H](O)[C@H]1O)c1ccccc1 | 65 nM | 2.33 mL/min/kg | 1.2 h
COCc1nc(NC2CCCC2)c2ncn([C@@H]3O[C@H](COCP(=O)(O)O)[C@@H](O)[C@H]3O)c2n1 | 118 nM |  | 
O=C(O)C(OC[C@H]1O[C@@H](n2cnc3c(NCc4ccccc4)nc(Cl)nc32)[C@H](O)[C@@H]1O)C(=O)O | 1000 nM |  | 
O=P(O)(O)COC[C@H]1O[C@@H](n2cnc3c(N4CCOCC4)nc(Cl)nc32)[C@H](O)[C@@H]1O | 148 nM |  | 
